According to ChEMBL document CHEMBL3232919, “Imidazol-1-ylethylindazole voltage-gated sodium channel ligands are neuroprotective during optic neuritis in a mouse model of multiple sclerosis” (J Med Chem, 2014):

Tests used:
[1] = Displacement of [3H]sipatrigine from Wistar rat brain synaptosomes voltage-gated sodium channel by liquid scintillation counting; type: subcellular
[2] = species: Rattus norvegicus; test: Neuroprotective activity in oxygen/glucose deprivation-induced Wistar rat hippocampal slice assessed as inhibition of cell death by measuring ATP level at 50 uM; type: functional
[3] = Metabolic stability in rat liver microsomes assessed as drug turnover at 1 uM at 40 mins by LC-MS/MS analysis; type: ADME; conditions: read-out: Drug metabolism
In short: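 Compound at 1 μM was incubated (n=2) with pooled rat liver microsomes (0.25 mg protein/ml) at 37°C for 0 and 40 min. Reactions were stopped with acetonitrile containing an internal standard, and parent disappearance was measured by LC-MS/MS. Percentage turnover was taken from peak heights relative to the zero-time samples.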

[4] = species: Rattus norvegicus; conditions: Wistar, 1 uM
[5] = species: Rattus norvegicus; test: Neuroprotective activity in oxygen/glucose deprivation-induced Wistar rat hippocampal slice assessed as inhibition of cell death by measuring ATP level at 30 uM normalized to tetrodotoxin; type: functional
[6] = species: Rattus norvegicus; test: Neuroprotective activity in oxygen/glucose deprivation-induced Wistar rat hippocampal slice assessed as inhibition of cell death by measuring ATP level; type: functional
[7] = species: Rattus norvegicus; test: Neuroprotective activity in oxygen/glucose deprivation-induced Wistar rat hippocampal slice assessed as inhibition of cell death by measuring ATP level at 3 uM; type: functional

Row | Structure (SMILES) | IC50 [1] | inhibition at 50 µM [2] | further results
1 | O=S(=O)(NCc1noc(-c2nn(CCn3ccnc3)c3ccccc23)n1)c1ccc(OC(F)(F)F)cc1 | 4.9 µM | 0% | –
2 | O=C(NCc1noc(-c2c3ccccc3nn2CCn2ccnc2)n1)c1ccc2ccccc2c1 | 0.4 µM | 22% | –
3 | COc1cccc(C(=O)NCc2noc(-c3c4ccccc4nn3CCn3ccnc3)n2)c1 | 5 µM | 63% | –
4 | NCc1noc(-c2nn(Cc3ccc(-n4cccn4)cc3)c3ccccc23)n1 | 6.2 µM | 26% | –
5 | CC(C)(C)OC(=O)NCc1noc(-c2nn(-c3ccccn3)c3ccccc23)n1 | 74 µM | 18% | –
6 | COc1ccccc1C(=O)NCc1noc(-c2c3ccccc3nn2CCn2ccnc2)n1 | 7.1 µM | 54% | –
7 | CC(C)(C)OC(=O)NCc1noc(-c2c3ccccc3nn2CCn2ccnc2)n1 | 15.5 µM | 35% | metabolised at 40 min, 1 µM [3]: 70%
8 | NC1=N[C@H](O)[C@H]2[C@H]3O[C@]4(O)O[C@@H]([C@@H](O)[C@@]2(N1)[C@@H]4O)[C@]3(O)CO | – | – | inhibition [4]: 100%
9 | NCc1noc(-c2c3ccccc3nn2CCc2cccs2)n1 | 0.6 µM | 36% | –
10 | Cc1oncc1Cn1nc(-c2nc(CNC(=O)OC(C)(C)C)no2)c2ccccc21 | 339 µM | 39% | –
11 | O=C(NCc1noc(-c2nn(CCn3ccnc3)c3ccccc23)n1)c1cccc2[nH]ccc12 | 13 µM | 52% | –
12 | O=C(NCc1noc(-c2c3ccccc3nn2CCn2ccnc2)n1)c1ccc2c(c1)OCO2 | 5 µM | 27% | –
13 | O=S(=O)(NCc1noc(-c2nn(CCn3ccnc3)c3ccccc23)n1)c1ccc(Cl)cc1 | 10 µM | 21% | –
14 | Cc1cc(C(=O)NCc2noc(-c3c4ccccc4nn3CCn3ccnc3)n2)ccc1[N+](=O)[O-] | 1.7 µM | 43% | –
15 | CC(C)(C)OC(=O)NCc1noc(-c2nn(Cc3ccc4c(c3)OCO4)c3ccccc23)n1 | 6 µM | -3% | –
16 | NCc1noc(-c2nn(Cc3ccc4c(c3)OCO4)c3ccccc23)n1 | 2.1 µM | 44% | –
17 | Nc1nnc(-c2cccc(Cl)c2Cl)c(N)n1 [LAMOTRIGINE] | – | – | inhibition (INH) [5]: 33%
18 | CC(C)(C)c1ccc(S(=O)(=O)NCc2noc(-c3nn(CCn4ccnc4)c4ccccc34)n2)cc1 | 4.4 µM | 16% | –
19 | CC(=O)Nc1ccc(S(=O)(=O)NCc2noc(-c3c4ccccc4nn3CCn3ccnc3)n2)cc1 | 17 µM | 25% | metabolised at 40 min, 1 µM [3]: 54%
20 | Cc1oncc1Cn1nc(-c2nc(CN)no2)c2ccccc21 | 15 µM | 19% | –
21 | Cc1cccc(C(=O)NCc2noc(-c3c4ccccc4nn3CCn3ccnc3)n2)c1 | 2.5 µM | 41% | –
22 | O=C(NCc1noc(-c2c3ccccc3nn2CCn2ccnc2)n1)c1ccc(Cl)cc1 | 2.2 µM | 42% | –
23 | O=C(NCc1noc(-c2c3ccccc3nn2CCn2ccnc2)n1)c1ccc(OC(F)(F)F)cc1 | 0.7 µM | 31% | –
24 | NCc1noc(-c2c3ccccc3nn2Cc2ccccc2)n1 | – | 57% | –
25 | NCc1noc(-c2c3ccccc3nn2Cc2ccccn2)n1 | > 10000 µM | 25% | –

Row | Structure (SMILES) | IC50 [1] | inhibition at 50 µM [2] | further results
26 | NCc1noc(-c2nn(CCn3ccnc3)c3ccccc23)n1 | 148 µM | -2% | –
27 | CC(C)(C)OC(=O)NCc1noc(-c2c3ccccc3nn2CCc2cccs2)n1 | 166 µM | 1% | –
28 | O=C(NCc1noc(-c2nn(CCn3ccnc3)c3ccccc23)n1)c1cccc(OC(F)(F)F)c1 | 1.5 µM | 37% | metabolised at 40 min, 1 µM [3]: 78%
29 | Cc1ccccc1S(=O)(=O)NCc1noc(-c2nn(CCn3ccnc3)c3ccccc23)n1 | 4.9 µM | 57% | –
30 | CC(C)(C)c1ccc(C(=O)NCc2noc(-c3nn(CCn4ccnc4)c4ccccc34)n2)cc1 | 1.2 µM | 40% | –
31 | NCc1noc(-c2c3ccccc3nn2CCn2ccnc2)n1 | 14 µM | 8% | metabolised at 40 min, 1 µM [3]: 57%
32 | CC(C)(C)OC(=O)NCc1noc(-c2nn(Cc3ccc(-n4cccn4)cc3)c3ccccc23)n1 | 617 µM | 20% | –
33 | Cc1ccccc1C(=O)NCc1noc(-c2c3ccccc3nn2CCn2ccnc2)n1 | 2.9 µM | 62% | –
34 | COc1cccc(C(=O)NCc2noc(-c3c4ccccc4nn3CCn3ccnc3)n2)c1OC | 5.8 µM | 88% | EC50 [6]: 12.3 µM
35 | O=S(=O)(NCc1noc(-c2c3ccccc3nn2CCn2ccnc2)n1)c1ccccc1 | 1.7 µM | 38% | EC50 [6]: 29.5 µM; metabolised at 40 min, 1 µM [3]: 97%
36 | NCc1noc(-c2nn(Cc3ccccc3)c3ccccc23)n1 | – | – | EC50 [6]: 35 µM
37 | CC(=O)Nc1ccc(C(=O)NCc2noc(-c3c4ccccc4nn3CCn3ccnc3)n2)cc1 | 59 µM | -14% | metabolised at 40 min, 1 µM [3]: 45%
38 | O=S(=O)(NCc1noc(-c2nn(CCn3ccnc3)c3ccccc23)n1)c1cccc(C(F)(F)F)c1 | 2.1 µM | 38% | –
39 | NCc1noc(-c2nn(-c3ccccn3)c3ccccc23)n1 | 32 µM | -11% | –
40 | CC(C)(C)OC(=O)NCc1noc(-c2c3ccccc3nn2Cc2ccccn2)n1 | 23 µM | 42% | –
41 | COc1cccc(S(=O)(=O)NCc2noc(-c3nn(CCn4ccnc4)c4ccccc34)n2)c1OC | > 500 µM | 37% | –
42 | O=C(NCc1noc(-c2c3ccccc3nn2Cc2ccccn2)n1)c1ccccc1 | 41 µM | 58% | –
43 | CC(C)(C)OC(=O)NCc1noc(-c2nn(CCn3ccnc3)c3ccccc23)n1 | 7.4 µM | 56% | –
44 | COc1ccc(C(=O)NCc2noc(-c3c4ccccc4nn3CCn3ccnc3)n2)cc1 | 6.2 µM | 55% | –
45 | Cc1oncc1Cn1nc(-c2nc(CNC(=O)c3ccccc3)no2)c2ccccc21 | > 2000 µM | 19% | –
46 | O=C(NCc1noc(-c2c3ccccc3nn2CCn2ccnc2)n1)c1cccc(F)c1F | 3.6 µM | 2% | –
47 | COc1cccc(C(=O)NCc2noc(-c3nn(CCn4ccnc4)c4ccccc34)n2)c1OC | 7.1 µM | 69% | –
48 | COc1ccc(C(=O)NCc2noc(-c3nn(CCn4ccnc4)c4ccccc34)n2)c(OC)c1OC | 5.3 µM | 37% | –
49 | CN1CCN(c2ncc(-c3cc(Cl)cc(Cl)c3Cl)c(N)n2)CC1 [SIPATRIGINE] | – | – | inhibition at 3 µM [7]: 93%
50 | O=C(NCc1noc(-c2c3ccccc3nn2CCc2cccs2)n1)c1ccccc1 | > 1000 µM | -2% | –
